Activity calls are given as the source filed them. The rule behind the calls is not given here.
Columns and labels:
[1] = biological target: Free fatty acid receptor 1 (Rattus norvegicus, UniProt Q8K3T4); assay: Displacement of 3-[4-({2',6'-dimethyl-6-[(4-[3H])phenylmethoxy]biphenyl-3-yl}methoxy)phenyl] propanoic acid from rat GPR40 receptor expressed in CHO cell membrane after 90 mins by liquid scintillation counting in the presence of 0.2% BSA; type: cell membranes
Procedure, shortened: (§1)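 Membranes from CHO lines stably expressing human or rat GPR40, buffer 25 mmol/L Tris-HCl pH 7.5, 5 mmol/L EDTA, protease inhibitors, 0.05% CHAPS, 0.2% fatty-acid-free BSA. Tritiated ligand at 2 or 6 nmol/L with graded test compound, 90 min room temperature, GF/C filtration, scintillation counting. Nonspecific binding: 10 μmol/L unlabeled ligand. IC50 by nonlinear regression, Ki = IC50/(1+[L]/Kd).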

[2] = Cytotoxicity against human HepG2 cells assessed as intracellular ATP level at 30 uM after 24 hrs by ATPlite assay relative to control; type: cell-based; conditions: read-out: Activity
Procedure, shortened: (§2)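 HepG2 cells seeded 2 × 10^4/well, treated 1 day in DMEM with 0.5% FBS, 2 mM L-glutamine, 1 mM pyruvate. ATP measured by ATPlite luminescence; % of 1% DMSO control (RLU ratio ×100), n = 3.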

[3] = biological target: T1, Free fatty acid receptor 1 (Homo sapiens, UniProt O14842); assay: Displacement of 3-[4-({2',6'-dimethyl-6-[(4-[3H])phenylmethoxy]biphenyl-3-yl}methoxy)phenyl] propanoic acid from human GPR40 receptor expressed in CHO cell membrane after 90 mins by liquid scintillation counting in the presence of 0.2% BSA; type: cell membranes; procedure, shortened: as §1
[4] = Metabolic stability in human hepatic microsomes; type: ADME; conditions: liver microsomes, read-out: Stability
[5] = Lipophilicity, log D of the compound by RP-HPLC analysis; type: physicochemical
[6] = Cytotoxicity against human HepG2 cells assessed as intracellular ATP level at 10 uM after 24 hrs by ATPlite assay relative to control; type: cell-based; conditions: read-out: Activity; procedure, shortened: as §2
HepG2 [7] = assay: Induction of apoptosis in human HepG2 cells assessed as caspase 3/7 activity at 10 uM after 24 hrs by caspase Glo assay relative to staurosporine; type: cell-based; conditions: hepg2, 24 h
Procedure, shortened: (§3)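 HepG2 cells seeded 2 × 10^4/well, treated 1 day in DMEM with 0.5% FBS, 2 mM L-glutamine, 1 mM pyruvate. Caspase-Glo 3/7 luminescence; activity = (compound − 1% DMSO)/(30 μM staurosporine − 1% DMSO) ×100, n = 3.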

HepG2 [8] = assay: Induction of apoptosis in human HepG2 cells assessed as caspase 3/7 activity at 30 uM after 24 hrs by caspase Glo assay relative to staurosporine; type: cell-based; conditions: hepg2, 24 h; procedure, shortened: as §3
[9] = biological target: T1, Free fatty acid receptor 1; assay: Agonist activity at human GPR40 receptor expressed in CHO cells assessed as increase in intracellular calcium level for 90 secs by FLIPR assay in the presence of 0.1% BSA; type: functional, cell-based
Procedure, shortened: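 CHO dhfr cells stably expressing human GPR40 plated overnight, loaded 60 min at 37 °C with Fluo 4 AM (2.5 μg/mL), 2.5 mmol/L probenecid, 0.1% fatty acid-free BSA. Ca2+ rise after compound addition read 90 s; response scaled between vehicle (0%) and 10 μM γ-linolenic acid (100%).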

[10] = Metabolic stability in rat hepatic microsomes; type: ADME; conditions: liver microsomes, read-out: Stability
Rattus norvegicus [11] = species on record: Rattus norvegicus; assay: Insulinotropic activity in rat INS1(833/15) cells assessed as increase in insulin secretion at 10 uM after 2 hrs by competitive enzyme immunoassay in the presence of 16 mM glucose; type: functional, cell-based
Procedure, shortened: (§4)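 INS-1 833/15 cells seeded on poly-L-lysine, cultured 2 days, preincubated in KRBH (0.2% FFA-free BSA) with 1 mM glucose, then 2 h in KRBH at 1–16 mM glucose with or without compound (DMSO vehicle). Secreted insulin by EIA; expressed as fold over 1 mM glucose alone, mean ± SD (n = 3–6).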

Rattus norvegicus [12] = species on record: Rattus norvegicus; assay: Insulinotropic activity in rat INS1(833/15) cells assessed as increase in insulin secretion at 10 uM after 2 hrs by competitive enzyme immunoassay in the presence of 11 mM glucose; type: functional, cell-based; procedure, shortened: as §4
Rattus norvegicus [13] = species on record: Rattus norvegicus; assay: Insulinotropic activity in rat INS1(833/15) cells assessed as increase in insulin secretion at 10 uM after 2 hrs by competitive enzyme immunoassay in the presence of low concentration of glucose; type: functional, cell-based; procedure, shortened: as §4
Rattus norvegicus [14] = assay: Toxicity in rat assessed as adverse effect at 15 to 150 mg/kg, po after 4 weeks; type: organism-based; design: dose 15-150 mg/kg, route oral; conditions: in vivo, 672 h
Procedure, shortened: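 Normal rats dosed orally at 15, 50 and 150 mg/kg for 4 weeks; adverse effects recorded.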

Rattus norvegicus [15] = assay: Induction of hypoglycemia in fasted Sprague-Dawley rat assessed as increase in insulin secretion level at 30 mg/kg, po after 30 mins; conditions: in vivo, 0.5 h
Rattus norvegicus [16] = assay: Insulinotropic activity in po dosed fasted Wistar fatty rat assessed as decrease in blood glucose level administered 30 mins prior to glucose-challenge by oral glucose tolerance test relative to vehicle treated control; type: functional, organism-based
Procedure, shortened: (§5)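 Thirteen-week-old female Wistar fatty rats, overnight fasted, grouped on body weight, PG, TG, NEFA (n = 6). Oral dose (0.1–1 mg/kg, 0.5% methylcellulose vehicle) 30 min before oral glucose 1 g/kg; tail-vein blood at 0, 10, 30, 60, 120 min; plasma glucose by analyzer, insulin by RIA.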

Rattus norvegicus [17] = assay: Insulinotropic activity in po dosed fasted Wistar fatty rat assessed as increase in insulin secretion administered 30 mins prior to glucose-challenge by oral glucose tolerance test relative to vehicle treated control; type: functional, organism-based; procedure, shortened: as §5
Rattus norvegicus [18] = assay: Induction of hypoglycemia in fasted Sprague-Dawley rat assessed as decrease in plasma glucose level below normal fasting level at 30 mg/kg, po; type: organism-based; design: dose 30 mg/kg, route oral; conditions: in vivo
Procedure, shortened: (§6)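 Eight-week-old male SD rats fasted overnight, grouped by body weight (n = 6), single oral dose in 0.5% methylcellulose vehicle; tail-vein blood before and 0.5, 1, 2, 3 h after dosing; plasma glucose by analyzer, insulin by ELISA; mean ± SD.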

Rattus norvegicus [19] = assay: Insulinotropic activity in fasted Wistar fatty rat assessed as decrease in blood glucose level at 0.3 mg/kg, po administered 30 mins prior to glucose-challenge by oral glucose tolerance test relative to vehicle treated control; type: functional, organism-based; design: dose 0.3 mg/kg; procedure, shortened: as §5
Rattus norvegicus [20] = species on record: Rattus norvegicus; assay: Insulinotropic activity in rat INS1(833/15) cells assessed as increase in insulin secretion at 1 uM after 2 hrs by competitive enzyme immunoassay in the presence of 16 mM glucose; type: functional, cell-based; procedure, shortened: as §4
Rattus norvegicus [21] = species on record: Rattus norvegicus; assay: Insulinotropic activity in rat INS1(833/15) cells assessed as increase in insulin secretion at 1 uM after 2 hrs by competitive enzyme immunoassay in the presence of 1 mM glucose; type: functional, cell-based; procedure, shortened: as §4
Rattus norvegicus [22] = species on record: Rattus norvegicus; assay: Insulinotropic activity in rat INS1(833/15) cells assessed as increase in insulin secretion after 2 hrs by competitive enzyme immunoassay in the presence of 11 mM glucose; type: functional, cell-based; procedure, shortened: as §4
Rattus norvegicus [23] = species on record: Rattus norvegicus; assay: Insulinotropic activity in rat INS1(833/15) cells assessed as increase in insulin secretion at 1 uM after 2 hrs by competitive enzyme immunoassay in the presence of >6 mM glucose; type: functional, cell-based; procedure, shortened: as §4
Rattus norvegicus [24] = species on record: Rattus norvegicus; assay: Insulinotropic activity in rat INS1(833/15) cells assessed as increase in insulin secretion at 1 uM after 2 hrs by competitive enzyme immunoassay in the presence of 4 mM glucose; type: functional, cell-based; procedure, shortened: as §4
Rattus norvegicus [25] = species on record: Rattus norvegicus; assay: Insulinotropic activity in rat INS1(833/15) cells assessed as increase in insulin secretion at >0.1 uM after 2 hrs by competitive enzyme immunoassay in the presence of 11 mM glucose; type: functional, cell-based; procedure, shortened: as §4
Rattus norvegicus [26] = species on record: Rattus norvegicus; assay: Insulinotropic activity in rat INS1(833/15) cells assessed as increase in insulin secretion at 30 uM after 2 hrs by competitive enzyme immunoassay in the presence of 11 mM glucose; type: functional, cell-based; procedure, shortened: as §4
Rattus norvegicus [27] = assay: Induction of hypoglycemia in fasted Sprague-Dawley rat assessed as increase in insulin secretion level at 30 mg/kg, po after 30 mins; type: organism-based; design: dose 30 mg/kg, route oral; conditions: in vivo, 0.5 h; procedure, shortened: as §6
Rattus norvegicus [28] = species on record: Rattus norvegicus; assay: Insulinotropic activity in rat INS1(833/15) cells assessed as increase in insulin secretion at 30 uM after 2 hrs by competitive enzyme immunoassay in the presence of low concentration of glucose; type: functional, cell-based; procedure, shortened: as §4
Rattus norvegicus [29] = assay: Induction of hypoglycemia in fasted Sprague-Dawley rat assessed as decrease in plasma glucose level below normal fasting level at 10 mg/kg, po; type: organism-based; design: dose 10 mg/kg, route oral; conditions: in vivo; procedure, shortened: as §6
Rattus norvegicus [30] = species on record: Rattus norvegicus; assay: Insulinotropic activity in rat INS1(833/15) cells assessed as increase in insulin secretion at 30 uM after 2 hrs by competitive enzyme immunoassay in the presence of 16 mM glucose; type: functional, cell-based; procedure, shortened: as §4

T1 sequence (O14842 whole entry): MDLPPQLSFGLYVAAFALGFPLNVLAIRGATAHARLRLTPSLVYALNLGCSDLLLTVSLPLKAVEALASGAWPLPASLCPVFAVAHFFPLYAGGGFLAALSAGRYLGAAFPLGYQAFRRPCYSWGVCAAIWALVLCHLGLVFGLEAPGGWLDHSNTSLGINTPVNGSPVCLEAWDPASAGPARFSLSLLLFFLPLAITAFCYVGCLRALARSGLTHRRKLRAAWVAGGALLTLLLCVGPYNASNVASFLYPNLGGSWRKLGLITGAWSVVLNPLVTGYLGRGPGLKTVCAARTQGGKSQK
Free fatty acid receptor 1 (Rattus norvegicus, UniProt Q8K3T4), sequence (Q8K3T4 whole entry): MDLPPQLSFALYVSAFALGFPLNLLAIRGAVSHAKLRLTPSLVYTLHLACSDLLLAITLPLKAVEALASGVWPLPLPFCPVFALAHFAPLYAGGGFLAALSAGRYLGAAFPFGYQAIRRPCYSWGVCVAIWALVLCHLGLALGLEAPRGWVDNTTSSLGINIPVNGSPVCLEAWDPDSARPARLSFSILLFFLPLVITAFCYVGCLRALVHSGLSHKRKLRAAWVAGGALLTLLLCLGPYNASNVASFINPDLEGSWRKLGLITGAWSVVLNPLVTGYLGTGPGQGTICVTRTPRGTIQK

CCS(=O)(=O)CCOc1cc(C)c(-c2cccc(CNc3ccc(CCC(=O)O)c(F)c3)c2)c(C)c1
Ki [1]: 4.5 nM
viability at 24 h, 30 µM [2]: 45.7%
Ki [3]: 20 nM
microsomal CLint [4]: 2 µL/min/mg
logD [5]: 2.39
viability at 24 h, 10 µM [6]: 79.8%
Activity (HepG2 [7]): -1%
Activity (HepG2 [8]): -0.9%
EC50 [9]: 99 nM

CCS(=O)(=O)CCOc1cc(C)c(-c2cccc(COc3ccc(CCC(=O)O)c(F)c3)c2)c(C)c1
Ki [1]: 4.2 nM
viability at 24 h, 30 µM [2]: 32.5%
Ki [3]: 15 nM
microsomal CLint [4]: 6 µL/min/mg
logD [5]: 3.02
microsomal CLint [10]: 10 µL/min/mg
viability at 24 h, 10 µM [6]: 79.8%
Activity (HepG2 [7]): -1.1%
Activity (HepG2 [8]): 17.7%
EC50 [9]: 25 nM

Cc1cc(OCCCN2CCCC2=O)cc(C)c1-c1cccc(COc2ccc(CCC(=O)O)c(F)c2)c1
Ki [1]: 9.7 nM
viability at 24 h, 30 µM [2]: 30.3%
Ki [3]: 21 nM
microsomal CLint [4]: 7 µL/min/mg
logD [5]: 3.51
microsomal CLint [10]: 5 µL/min/mg
viability at 24 h, 10 µM [6]: 54.1%
Activity (HepG2 [7]): 0.2%
Activity (HepG2 [8]): 20.3%
EC50 [9]: 32 nM

CCOCCOc1cc(C)c(-c2cccc(COc3ccc(CCC(=O)O)c(F)c3)c2)c(C)c1
Ki [1]: 4.5 nM
Ki [3]: 12 nM
microsomal CLint [4]: 8 µL/min/mg
logD [5]: 4.14
EC50 [9]: 4.5 nM

CC(C)[C@H]1CC[C@H](C(=O)N[C@H](Cc2ccccc2)C(=O)O)CC1
Activity (Rattus norvegicus [11]): Active
Activity (Rattus norvegicus [12]): Active
Activity (Rattus norvegicus [13]): Active

Cc1cc(OCC2(O)CCS(=O)(=O)CC2)cc(C)c1-c1cccc(CNc2ccc(CCC(=O)O)c(F)c2)c1
Ki [1]: 4.5 nM
viability at 24 h, 30 µM [2]: 75.9%
Activity (Rattus norvegicus [14]): Non-toxic
Activity (Rattus norvegicus [15]): Toxic
Activity (Rattus norvegicus [16]): Dose-dependent effect
Ki [3]: 19 nM
microsomal CLint [4]: 2 µL/min/mg
Activity (Rattus norvegicus [17]): Dose-dependent effect
Activity (Rattus norvegicus [18]): Non-toxic
logD [5]: 2.14
viability at 24 h, 10 µM [6]: 88.1%
Activity (HepG2 [7]): 0.8%
Activity (HepG2 [8]): 0.5%
Activity (Rattus norvegicus [19]): Active
EC50 [9]: 29 nM

Cc1cccc(C)c1-c1cccc(COc2ccc(CCC(=O)O)cc2)c1
Ki [1]: 27 nM
Ki [3]: 46 nM
microsomal CLint [4]: 28 µL/min/mg
logD [5]: 4.04
microsomal CLint [10]: 34 µL/min/mg
EC50 [9]: 22 nM

Cc1cccc(C)c1-c1cccc(COc2ccc(CCC(=O)O)c(F)c2)c1
Ki [1]: 36 nM
microsomal CLint [4]: 69 µL/min/mg
microsomal CLint [10]: 39 µL/min/mg

Cc1cc(OC2CCS(=O)(=O)CC2)cc(C)c1-c1cccc(COc2ccc(CCC(=O)O)c(F)c2)c1
Ki [1]: 6.4 nM
Activity (Rattus norvegicus [20]): Active
viability at 24 h, 30 µM [2]: 38%
Activity (Rattus norvegicus [21]): inactive
Ki [3]: 16 nM
Activity (Rattus norvegicus [22]): Dose-dependent effect
microsomal CLint [4]: 3 µL/min/mg
logD [5]: 3.06
Activity (Rattus norvegicus [23]): Active
viability at 24 h, 10 µM [6]: 79.8%
Activity (HepG2 [7]): -0.5%
Activity (HepG2 [8]): 28.9%
Activity (Rattus norvegicus [24]): inactive
Activity (Rattus norvegicus [25]): Active
EC50 [9]: 25 nM

COc1ccc(Cl)cc1C(=O)NCCc1ccc(S(=O)(=O)NC(=O)NC2CCCCC2)cc1 [GLYBURIDE]
Activity (Rattus norvegicus [26]): Active
Activity (Rattus norvegicus [27]): Toxic
Activity (Rattus norvegicus [28]): Active
Activity (Rattus norvegicus [29]): Toxic
Activity (Rattus norvegicus [30]): Active

— ChEMBL document CHEMBL2046346, “Discovery of phenylpropanoic acid derivatives containing polar functionalities as potent and orally bioavailable G protein-coupled receptor 40 agonists for the treatment of type 2 diabetes” (J Med Chem, 2012)
